Experimental data taken from ChEMBL document CHEMBL2424600, “Synthetic polyamines activating autophagy: effects on cancer cell death” (Eur J Med Chem, 2013).
Activity calls are given as the source filed them. The calls are words filed in the database; no cut-off is given here.

Key:
HeLa [1] = experiment: Induction of autophagy in human HeLa cells assessed as conversion of LC3-1 protein to LC3-2 protein at 8 mM after 24 hrs by Western blot analysis; type: functional, cell-based
Summary of the method: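 HeLa incubated 24 h with DENSPM (25 µM) or spermidine (8 mM); LC3-I/LC3-II processing by Western blot of 50 µg protein with monoclonal anti-LC3 antibody.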

HeLa [2] = experiment: Induction of autophagy in human HeLa cells assessed as acidic vesicles accumulation at 20 uM after 3 hrs by acridine orange staining-based immunofluorescence microscopic analysis; type: functional, cell-based
Summary of the method: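 HeLa incubated 3 h with 20 µM compound; acidic vesicle accumulation scored after acridine orange staining. Triplicate means ± S.E.M.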

Thymocyte = experiment: Cytotoxicity against rat thymocytes assessed as cell survival after 24 hrs by trypan blue exclusion assay; type: cell-based
Summary of the method: (§1)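 Cells exposed 24 h to increasing concentrations (DMSO vehicle, 0.1% of medium; controls got DMSO) at 37 °C, 5% CO2. Viability by trypan blue exclusion, triplicate samples, at least 10 fields counted each; survival as % of viable cells vs control. IC50 read from dose–response curve as concentration giving 50% survival.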

[3] = Cytotoxicity against human C-28/I2 cells assessed as cell survival after 24 hrs by trypan blue exclusion assay; type: cell-based; conditions: C28/I2, 24 h; summary of the method: as §1
HeLa [4] = experiment: Cytotoxicity against human HeLa cells assessed as cell survival after 24 hrs by trypan blue exclusion assay; type: functional, cell-based; summary of the method: as §1

NCCCCNCCCN
Activity (HeLa [1]): Active

c1ccc(C(CNCCCCCCNCCCCCCCCNCCCCCCNCC(c2ccccc2)c2ccccc2)c2ccccc2)cc1
Activity (HeLa [2]): Active
IC50 (Thymocyte): 82 µM
IC50 [3]: 60 µM
IC50 (HeLa [4]): 18 µM

COc1ccccc1CNCCCCCCNCCCCCCCCCCCCNCCCCCCNCc1ccccc1OC
Activity (HeLa [2]): Active
IC50 (Thymocyte): > 100 µM
IC50 [3]: 77 µM
IC50 (HeLa [4]): 21 µM
